From ChEMBL document CHEMBL1155025, “Xanthones from the botanical dietary supplement mangosteen (Garcinia mangostana) with aromatase inhibitory activity” (J Nat Prod, 2008) come the findings set out here.

A word on the IC50: it is the point on the concentration scale where inhibition reaches its midpoint.

For series [1], the target named is T1, Aromatase (Homo sapiens, UniProt P11511).
T1 sequence (P11511 whole entry): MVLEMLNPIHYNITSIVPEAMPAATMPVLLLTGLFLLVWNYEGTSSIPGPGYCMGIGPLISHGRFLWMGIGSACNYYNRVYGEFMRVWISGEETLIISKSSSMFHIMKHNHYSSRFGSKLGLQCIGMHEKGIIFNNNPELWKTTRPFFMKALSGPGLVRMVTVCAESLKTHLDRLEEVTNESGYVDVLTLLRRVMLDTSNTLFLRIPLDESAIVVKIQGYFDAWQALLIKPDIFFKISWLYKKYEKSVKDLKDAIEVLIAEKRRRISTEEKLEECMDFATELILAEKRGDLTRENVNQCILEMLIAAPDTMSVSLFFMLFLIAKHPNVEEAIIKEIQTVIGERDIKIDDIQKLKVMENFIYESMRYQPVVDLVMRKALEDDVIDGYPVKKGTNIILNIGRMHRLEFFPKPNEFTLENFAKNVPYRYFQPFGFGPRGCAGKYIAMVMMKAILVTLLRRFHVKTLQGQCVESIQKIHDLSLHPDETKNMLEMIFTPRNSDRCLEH
The series can be described thus: Inhibition of aromatase in human placental microsomes at 20 ug/ml relative to control. Details: species or system Placenta; scale not given: the % may be the effect or the level left. In short, it runs like this: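 Radiometric placental microsome assay with samples at 20 µg/mL in DMSO, in triplicate. 100 nM [1β-3H]androstenedione, pH 7.0 phosphate buffer, 5% propylene glycol, and NADPH-regenerating system. Reaction started with 50 µg microsomes, run 15 min at 37 °C, and stopped with CHCl3. 3H2O counted; percent control activity taken relative to DMSO.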

For series [2], the target named is T1, Aromatase. The series can be described thus: Inhibition of aromatase in human placental microsomes. Details: species or system Placenta. The method in brief:
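Human term placental microsomes (50 µg, processed at 4 °C) incubated for 15 min at 37 °C with 100 nM [1β-3H]androstenedione in 0.1 M potassium phosphate pH 7.0, 5% propylene glycol, and NADPH-regenerating system. Quenched with CHCl3; 3H2O in aqueous layer counted by scintillation. IC50 derived from dose-response testing.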

For series [3], the target named is T1, Aromatase. In words: Inhibition of aromatase over-expressed in human SKBR3 cells. It counts as cell-based, SK-BR-3. In short, it runs like this:
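SK-BR-3 human breast cancer cells overexpressing aromatase were treated in triplicate at various concentrations (screen at 50 µM), with 0.1% DMSO as negative control and 10 nM letrozole as positive control. Read-out was pmol 3H2O formed per hour per 10^6 live cells. Percent control activity was calculated versus DMSO.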

Series [4] addresses T1, Aromatase. The series can be described thus: Inhibition of aromatase over-expressed in human SKBR3 cells at 50 uM relative to control. It counts as cell-based. Details: scale not given: the % may be the effect or the level left. As to conditions: SK-BR-3, human; read-out: Activity. The method in brief:
(§1)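 SK-BR-3 human breast cancer cells overexpressing aromatase, treated in triplicate. 0.1% DMSO serves as negative control. Tritiated water formation is read as pmol 3H2O/h per 10^6 live cells and expressed as percent control activity versus DMSO.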

The subject of a further series is SK-BR-3. In words: Cytotoxicity against human SKBR3 cells assessed as survival by MTT assay relative to control. It counts as functional. The method in brief:
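MTT viability assay in SK-BR-3 human breast cancer cells that overexpress aromatase. Cells exposed to samples in DMSO, with DMSO as negative control. Six replicates. Read-out is percent cell survival relative to the DMSO control. IC50 obtained from a concentration–response curve.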

Series [5] concerns the target T1, Aromatase. The series can be described thus: Inhibition of aromatase over-expressed in human SKBR3 cells at 10 nM relative to control. It counts as cell-based. More on the design: scale not given: the % may be the effect or the level left. As to conditions: SK-BR-3, human; read-out: Activity. In short, it runs like this: as §1

The compound `COc1c(O)cc2oc3cc(O)c4c(c3c(=O)c2c1CC=C(C)C)OC(C)(C)CC4` registered an Activity on Aromatase [1] of 52.6%. The compound `CC(C)=CCc1c(O)cc2oc3c(CC=C(C)C)c(O)c4c(c3c(=O)c2c1O)C=CC(C)(C)O4` [TOVOPHYLLINE A] came in with an Activity on Aromatase [1] of 74.7%. On to `CC(C)=CCc1c(O)cc2oc3cc(O)c(O)c(CC=C(C)C)c3c(=O)c2c1O`, for which the figures for the IC50 against Aromatase [2] and against Aromatase [3] were 6.9 µM and 4.97 µM, respectively. The activity at 50 µM at Aromatase [4] was -0.5%. For the same compound, at Aromatase [1], the Activity is given as 4.7%. On Aromatase [2], `CC(C)=CCc1c(O)cc2oc3c(CC=C(C)C)c(O)c(O)c(CC=C(C)C)c3c(=O)c2c1O` [GARCINONE E] gave an IC50 of 25.1 µM. Also, at Aromatase [4], the activity at 50 µM was determined as 32.3%. The Activity on Aromatase [1] is recorded as 23.9%. Further, the Survival in the series with SK-BR-3 is recorded as 52.3%. As to `CC(C)=CCc1c(O)c(CC=C(C)C)c2oc3c(O)cccc3c(=O)c2c1O` [8-DEOXYGARTANIN], at Aromatase [1], the Activity was found to be 82.6%. The compound `COc1c(O)cc2oc3cc(O)c(CC=C(C)C)c(O)c3c(=O)c2c1CCC(C)(C)O` [GARCINONE D] registered an IC50 at Aromatase [2] of 5.2 µM. Also, the activity at 50 µM at Aromatase [4] worked out at 50.7%. Besides, the Activity on Aromatase [1] came out at 10%. Further, the Survival in the series on SK-BR-3 is given as 89.4%. On to `CC(C)=CCC/C(C)=C/Cc1c(O)cc2oc3c(O)ccc(O)c3c(=O)c2c1O` [SMEATHXANTHONE A], for which, on Aromatase [1], the Activity was 80.8%. The compound `COc1c(CC=C(C)C)c(O)c2c(=O)c3c(O)ccc(O)c3oc2c1CC=C(C)C` yielded an Activity on Aromatase [1] of 55.1%. Turning to `COc1c(O)cc2oc3cc(O)c(CC=C(C)C)c(O)c3c(=O)c2c1CC=C(C)C` [MANGOSTIN], the IC50 against Aromatase [2] stood at 20.7 µM. Besides, on Aromatase [4], the activity at 50 µM was found to be 59.4%. This compound also gave an Activity on Aromatase [1] of 22.2%. Also, the Survival in the series on SK-BR-3 was determined as 18.4%. In the case of `COc1c(CC=C(C)C)c(O)c2c(=O)c3cccc(O)c3oc2c1CC=C(C)C` [CUDRAXANTHONE G], the Activity on Aromatase [1] turned out to be 57.8%. For the compound `N#Cc1ccc(C(c2ccc(C#N)cc2)n2cncn2)cc1` [LETROZOLE], the activity at 0.01 µM on Aromatase [5] came out at 7.4%. The compound `CC(C)=CCC/C(C)=C/Cc1c(O)cc2oc3c(O)cccc3c(=O)c2c1O` [MANGOSTINONE] yielded an Activity on Aromatase [1] of 78.8%. As to `CC(C)=CCc1c(O)c(CC=C(C)C)c2oc3c(O)ccc(O)c3c(=O)c2c1O` [GARTANIN], the Activity at Aromatase [1] is recorded as 75.9%.
